From ChEMBL document CHEMBL1137302 (J Med Chem, 2006)
The source made the active and inactive calls. No cut-off for these calls is given here.

Experiments:
D(4) dopamine receptor = target: T1, D(4) dopamine receptor (Homo sapiens, UniProt P21917); experiment: Agonist activity at human D4.4 receptor in HEK293 cells coexpressing G-alpha-qo5 by FLIPR; type: functional, cell-based
T1 sequence (P21917 whole entry): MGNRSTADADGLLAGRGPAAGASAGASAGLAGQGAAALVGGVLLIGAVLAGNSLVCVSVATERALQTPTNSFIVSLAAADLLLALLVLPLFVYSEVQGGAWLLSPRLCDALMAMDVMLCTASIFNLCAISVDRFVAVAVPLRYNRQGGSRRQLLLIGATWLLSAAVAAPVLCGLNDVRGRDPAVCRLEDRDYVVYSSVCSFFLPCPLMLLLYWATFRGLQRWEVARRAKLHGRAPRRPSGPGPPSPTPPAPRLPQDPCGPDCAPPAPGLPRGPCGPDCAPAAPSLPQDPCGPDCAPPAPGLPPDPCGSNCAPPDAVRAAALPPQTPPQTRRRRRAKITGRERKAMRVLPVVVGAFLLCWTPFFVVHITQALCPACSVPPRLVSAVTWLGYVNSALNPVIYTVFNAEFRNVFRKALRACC

[1] = target: T2, D(4) dopamine receptor (Homo sapiens) (UniProt P21917); experiment: Activity at human D4.4 receptor in HEK293 cells co-expressing Galphaqo5 by FLIPR; type: functional, cell-based; conditions: filed as partial agonist
T2 sequence (whole entry): T1 sequence (P21917 whole entry)

[2] = target: T2, D(4) dopamine receptor (Homo sapiens); experiment: Agonist activity at human D4.4 receptor in HEK293 cells coexpressing G-alpha-qo5 by FLIPR with relative to dopamine upto 10 uM; type: functional, cell-based
[3] = Agonist activity at ferret D4 receptor in HEK293 cells coexpressing G-alpha-qo5 by FLIPR; type: functional, cell-based, Mustela putorius furo; conditions: Mustela putorius
Summary of the method: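 HEK cells cotransfected with ferret D4 receptor and chimeric G protein Gqo5, with receptor activation read as a calcium flux signal on FLIPR. EC50 is the concentration giving half-maximal activation.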

Rattus norvegicus = experiment: Proerectile activity in rat measured as incidence of penile erection at 0.1 umol/kg, sc; type: functional
Summary of the method: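 Conscious male rats were given a single subcutaneous injection and observed for penile erections over the following 60 min. The read-out was the incidence of erections, expressed as % of animals ± SEM (n = 12–32 animals per group), with significance tested against controls. The value is the maximal incidence at the maximally effective dose.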

[4] = Agonist activity at ferret D4 receptor in HEK293 cells coexpressing G-alpha-qo5 by FLIPR relative to dopamine; type: functional, Mustela putorius furo
[5] = target: T2, D(4) dopamine receptor (Homo sapiens); experiment: Agonist activity at human D4.4 receptor in HEK293 cells coexpressing G-alpha-qo5 by FLIPR upto 10 uM; type: functional, cell-based
[6] = Bioavailability in Sprague-Dawley rat at 1 mg/kg, po; type: ADME, organism-based; conditions: in vivo
Summary of the method: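 Single 1 mg/kg dose given iv, sc or orally to Sprague-Dawley rats, dogs and monkeys; plasma concentrations followed over time (mean ± SEM, n = 3). Cmax, AUC, half-life, clearance and bioavailability calculated from the curves.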

## O=C(CN1CCC(c2cccc[n+]2[O-])CC1)Nc1cccc(-c2ccccc2)c1
D(4) dopamine receptor
  EC50: 0.36 µM

## O=C(NCN1CCC(c2cccc[n+]2[O-])CC1)c1cc(Cl)cc(Cl)c1
D(4) dopamine receptor
  EC50: 0.045 µM

## O=C(CN1CCC(c2cccc[n+]2[O-])CC1)Nc1ccccc1F
D(4) dopamine receptor
  EC50: 0.27 µM

## O=C(CN1CCC(c2ccccn2)CC1)Nc1c(Cl)cc(Cl)cc1Cl
D(4) dopamine receptor
  EC50: 0.145 µM

## O=C(CN1CCC(c2cccc[n+]2[O-])CC1)NC1CCCCC1
[1]
  Activity: Partial agonist
D(4) dopamine receptor
  EC50: 0.294 µM

## Cc1ccc(Cl)c(NC(=O)CN2CCC(c3cccc[n+]3[O-])CC2)c1Cl
D(4) dopamine receptor
  EC50: 0.346 µM

## Cc1cc(Cl)cc(C)c1NC(=O)CN1CCC(c2ccccn2)CC1
D(4) dopamine receptor
  EC50: 0.24 µM

## Cc1cccc(NC(=O)CN2CCC(c3ccccc3F)CC2)c1
D(4) dopamine receptor
  EC50: 0.001 µM

## Cc1cccc(NC(=O)CN2CCC(c3cccc(O)c3)CC2)c1
[1]
  Activity: Partial agonist
D(4) dopamine receptor
  EC50: 0.008 µM

## O=C(CN1CCC(c2cccc[n+]2[O-])CC1)Nc1ccccn1
[2]
  Activity: inactive

## O=C(NCN1CCC(c2cccc[n+]2[O-])CC1)c1cnccc1Cl
D(4) dopamine receptor
  EC50: 1.29 µM

## O=C(CN1CCC(c2cccc[n+]2[O-])CC1)Nc1ccc(F)cc1
D(4) dopamine receptor
  EC50: 0.085 µM

## Cc1cccc(C)c1NC(=O)CN1CCC(c2cccc[n+]2[O-])CC1
D(4) dopamine receptor
  EC50: 0.346 µM

## CCc1cccc(C)c1NC(=O)CN1CCC(c2ccccn2)CC1
D(4) dopamine receptor
  EC50: 0.111 µM

## CN1CCc2cccc3c2[C@H]1Cc1ccc(O)c(O)c1-3 [APOMORPHINE]
[3]
  EC50: 0.0015 µM
Rattus norvegicus
  Activity: 91%
[4]
  Efficacy: 84%

## CSc1cccc(NC(=O)CN2CCC(c3cccc[n+]3[O-])CC2)c1
D(4) dopamine receptor
  EC50: 0.1 µM

## NCCc1ccc(O)c(O)c1 [DOPAMINE]
[3]
  EC50: 0.0027 µM

## Cc1cccc(NC(=O)CN2CCC(c3ccccc3C)CC2)c1
D(4) dopamine receptor
  EC50: 0.34 µM

## Cc1cccc(NC(=O)CN2CCC(c3ccc(F)cc3)CC2)c1
[5]
  Activity: inactive

## C=Cc1cccc(C(=O)NCN2CCC(c3cccc[n+]3[O-])CC2)c1
D(4) dopamine receptor
  EC50: 0.068 µM

## CCc1cccc(NC(=O)CN2CCC(c3cccc[n+]3[O-])CC2)c1
D(4) dopamine receptor
  EC50: 0.095 µM

## Cc1ccc(Cl)cc1NC(=O)CN1CCC(c2cccc[n+]2[O-])CC1
D(4) dopamine receptor
  EC50: 0.126 µM

## O=C(NCN1CCC(c2cccc[n+]2[O-])CC1)c1cccs1
[2]
  Activity: inactive

## Cc1cccc(NC(=O)CN2CCC(c3ccccc3)CC2)c1
D(4) dopamine receptor
  EC50: 0.17 µM

## O=C(CN1CCC(c2cccc[n+]2[O-])CC1)Nc1cccc(F)c1
D(4) dopamine receptor
  EC50: 0.16 µM

## [O-][n+]1ccccc1C1CCN(Cc2nc3ccccc3[nH]2)CC1
[1]
  Activity: Partial agonist
D(4) dopamine receptor
  EC50: 0.054 µM

## COc1cc(C(=O)NCN2CCC(c3cccc[n+]3[O-])CC2)ccc1Cl
D(4) dopamine receptor
  EC50: 0.159 µM

## Cc1cccc(NC(=O)CN2CCC(c3ccc(O)cn3)CC2)c1
[6]
  bioavailability: 0%
D(4) dopamine receptor
  EC50: 0.0038 µM

## N#Cc1cccc(C(=O)NCN2CCC(c3cccc[n+]3[O-])CC2)c1
D(4) dopamine receptor
  EC50: 0.84 µM

## COc1cccc(C(=O)NCN2CCC(c3cccc[n+]3[O-])CC2)c1C
D(4) dopamine receptor
  EC50: 0.685 µM

## O=C(NCN1CCC(c2cccc[n+]2[O-])CC1)c1ccccn1
D(4) dopamine receptor
  EC50: 3.15 µM

## O=C(CN1CCC(c2cccc[n+]2[O-])CC1)Nc1cc(Cl)cc(Cl)c1
D(4) dopamine receptor
  EC50: 0.16 µM

## O=C(CN1CCC(c2cccc[n+]2[O-])CC1)Nc1cccc(C(F)(F)F)c1
D(4) dopamine receptor
  EC50: 0.076 µM
